Laboratory results reported in PMC6304448 (Heliyon, 2018).
Values after ≈ are worked out from the molar mass of the structure shown.

How the values were obtained:
Format in all cases: cell-based
[1] = system: Leishmania donovani promastigotes; experiment: Antileishmanial assay; conditions: 72 h; for IC50: read-out: antileishmanial activity IC50; for IC90: read-out: antileishmanial activity IC90
Summary of the method: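 Leishmania donovani promastigote or axenic amastigote cultures at 2 × 10⁶ cells/ml were exposed to test compound and incubated at 26 °C for 72 hours. Growth was read by AlamarBlue. Pentamidine and amphotericin B served as positive controls. IC₅₀ and IC₉₀ were computed from dose-response curves.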

[2] = In-vitro cytotoxicity assay; conditions: African green monkey, VERO cells (mammalian kidney fibroblasts, ATCC)
Summary of the method: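 VERO cells were seeded at 25,000 cells/well and incubated for 24 h. Test compound was added at a range of concentrations and incubated a further 48 h. Viable cells were quantified by a modified Neutral Red uptake method. Doxorubicin was the positive control and DMSO the negative control. IC₅₀ was derived from dose-response curves.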

[3] = system: chloroquine resistant (W2, Indo China) strain of Plasmodium falciparum; experiment: Antimalarial assay; conditions: W2, 72 h, read-out: antimalarial activity IC50
Summary of the method: (§1)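 Test compound was dissolved in DMSO (2 mg/ml stock) and serially diluted. It was then added to P. falciparum culture (2% parasitemia, 2% hematocrit) in RPMI 1640 with 10% human serum and 60 μg/mL amikacin. Plates were held under 90% N₂/5% O₂/5% CO₂ at 37 °C for 72 hours. Parasite LDH was assayed with Malstat reagent for 30 min, then NBT/PES for 1 h in the dark. The reaction was stopped with 5% acetic acid and read at 650 nm. Chloroquine and artemisinin were positive controls and DMSO (0.25%) the negative control. IC₅₀ came from percent growth versus concentration curves.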

[4] = system: chloroquine sensitive (D6, Sierra Leone) strain of Plasmodium falciparum; experiment: Antimalarial assay; conditions: D6, 72 h, read-out: antimalarial activity IC50
Summary of the method: as §1

Row | SMILES | IC50 [1] [µg/mL] | IC90 [1] [µg/mL] | IC50 at 48 h [2] [µg/mL] | IC50 [3] [µg/mL] | IC50 [4] [µg/mL]
1 | O=C1CC(O)C2(O)c3c(ccc(O)c31)-c1ccc(O)c3c1C2C1OC1C3O (stereo not shown) [Compound 1, 3,6,6a,9,10-pentahydroxy-7,8-epoxy-4-oxo-4,5,6,6a,6b,7,8,9-octahydroperylene] | 2.55 (≈ 6.92 µM) | 8.28 (≈ 22.5 µM) |  |  | 
2 | O=C1CC(O)C2c3c(ccc(O)c31)-c1ccc(O)c3c1C2(O)C(O)CC3=O (stereo not shown) [Compound 2, 3,6,6a,7,10-pentahydroxy-4,9-dioxo-4,5,6,6a,6b,7,8,9-octahydroperylene] | 4.4 (≈ 11.9 µM) | 9.54 (≈ 25.9 µM) | 3.59 (≈ 9.75 µM) | 3.65 (≈ 9.91 µM) | 4.24 (≈ 11.5 µM)
